A selection: hits, their analogues and other compounds. The true share with any hit is near 4%.
KCNQ1 pot: human KCNQ1 channel potentiation or activation; CHO-K1 KCNQ1, thallium flux FluxOR fluorescence; hits give high values; B-score at 10 µM; hit rate 0.35% among 310,000; AID 2648;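 active = fluorescence ratio B-score, a plate-corrected score, at least three library SD, with initial intensity B-score within 5 SD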
Target sequence (P51787 whole entry, looked up): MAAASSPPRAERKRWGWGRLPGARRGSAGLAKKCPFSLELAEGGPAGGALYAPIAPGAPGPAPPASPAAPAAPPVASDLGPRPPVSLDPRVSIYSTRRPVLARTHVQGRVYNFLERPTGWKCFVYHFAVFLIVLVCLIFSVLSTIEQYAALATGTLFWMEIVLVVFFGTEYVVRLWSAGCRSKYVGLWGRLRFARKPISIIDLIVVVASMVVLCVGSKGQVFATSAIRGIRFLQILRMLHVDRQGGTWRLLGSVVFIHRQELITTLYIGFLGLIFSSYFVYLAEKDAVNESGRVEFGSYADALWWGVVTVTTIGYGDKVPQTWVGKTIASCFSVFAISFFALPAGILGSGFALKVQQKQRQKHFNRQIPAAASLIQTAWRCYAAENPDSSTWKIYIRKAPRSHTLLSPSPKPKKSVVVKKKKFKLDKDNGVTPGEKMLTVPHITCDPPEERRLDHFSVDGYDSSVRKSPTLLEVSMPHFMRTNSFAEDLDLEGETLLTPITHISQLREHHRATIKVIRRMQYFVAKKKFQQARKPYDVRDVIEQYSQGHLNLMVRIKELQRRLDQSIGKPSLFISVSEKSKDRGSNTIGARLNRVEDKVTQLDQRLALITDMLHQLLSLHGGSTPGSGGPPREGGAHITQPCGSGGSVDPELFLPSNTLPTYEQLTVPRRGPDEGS
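System: Stable KCNQ1 CHO-K1 line | Incubation: 90 min dye loading and 20 min compound exposure, both at room temperature | Measure: Ratio B score | Medium: Assay buffer for compound exposure, DMSO matched across wells | Compound dosing: Single-concentration screen | Probe or stimulus: K+/Tl+ depolarizing stimulus | Measured by: Kinetic FluxOR fluorescence, 10 s baseline plus 110 s post-stimulus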
KCNK3 inh: human KCNK3 channel inhibition, primary screen. CHO-KCNK3 thallium flux, FluxOR fluorescence; hits give low values. O14649. hit rate 0.84% among 340,000. B-score at 10 µM;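 active = B-score under library mean minus 4 SD, starting fluorescence ratio at most library mean plus 5 SD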;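 note: more negative B-score means stronger inhibition of thallium flux through KCNK3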
KCNK9 block: human KCNK9 channel inhibition | hit rate 1.2% among 310,000 | HEK293 KCNK9, FluxOR thallium flux fluorescence; hits give low values | B-score at 10 µM;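 active = ratio B-score over 3 SD below the library mean, with starting fluorescence within 5 SD of its mean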;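 note: negative B-score means less thallium flux so channel inhibition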
KCNQ1 inh: human KCNQ1 channel inhibition. P51787. CHO-K1 KCNQ1, FluxOR thallium flux fluorescence; hits give high values. B-score at 10 µM. hit rate 1.3% among 310,000;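 active = compounds whose thallium flux B-score, printed positive for inhibition, exceeds three library SD while starting fluorescence stays within three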;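 note: channel opened by potassium depolarization with thallium stimulus after 20 min compound exposure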
PHOSPHO1 block: inhibitors of human PHOSPHO1 phosphatase | hit rate 1.1% among 290,000 | AID 1565 | inhibition, % at 13.3 µM | recombinant PHOSPHO1, absorbance phosphatase assay; in the data active = inhibition above about 60%
hERG protect: compounds protecting human hERG from proarrhythmic drug block | AID 1511 | activation (rescue from dofetilide block), less the hit threshold, % at 10 µM | CHO-hERG, FluxOR thallium flux, dofetilide IC70 present | hit rate 0.51% among 310,000 | Q12809;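 active = activation above the mean of controls blocked by dofetilide plus 5 SD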;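 note: thallium influx through hERG after potassium depolarization seen as dye fluorescence rise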
KCNK3 confirm: confirmation of human KCNK3 two-pore domain potassium channel inhibitors | CHO-KCNK3 thallium flux, FluxOR fluorescence; 0% buffer, 100% carvedilol maximal block | hit rate 99% among 2,400 | AID 651638 | ratio percent of control, % at 10 µM | shares compounds with KCNK3 inh;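 active = ratio percent of control, averaged over triplicates, above buffer control mean plus 5 SD, cut at about 64% in these data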;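 note: ratio is the fluorescence rise from min to max over baseline after thallium stimulus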
KCNK3 uninduced: KCNK3 inhibitor counter-screen hit in non-induced cells. shares compounds with KCNK3 inh. non-induced KCNK3 parental cells, FluxOR thallium flux; hits give low values. thallium flux ratio (lower = more inhibition) at 10 µM. hit rate 40% among 2,400;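 active = thallium flux ratio, averaged over three wells, more than 5 SD below the buffer control mean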;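 note: host cells are CHO cells without KCNK3 induction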
Numbers stand for hits; - = inactive; . = not tested or not shown.

SMILES	KCNQ1 pot	KCNK3 inh	KCNK9 block	KCNQ1 inh	PHOSPHO1 block	hERG protect	KCNK3 confirm	KCNK3 uninduced
COC(=O)C1=C(C)NC(C)=C(C(=O)OC)C1c1cn(-c2ccccc2)nc1-c1ccco1	-	-10	-	-	-	-	100	-
CN(Cc1cnn(C)c1)Cc1nc(Cc2ccccc2Cl)no1	-	-	-	-	-	-	.	.
CSCCC(=O)N1C(C)CCCC1C(=O)O (configuration not stated)	-	-	-	-	-	-	.	.
O=C(c1cc2nc(-c3ccc(F)cc3)cc(C(F)(F)F)n2n1)N1CCCCC1c1cccnc1 (configuration not stated)	-	-11	-	-	-	-	121	0.14
COc1ccc(S(=O)(=O)Nc2ccc(Oc3ccsc3C(=O)O)cc2)cc1	-	-	-	-	-	-	.	.
COc1ccc(CN(C)CC(=O)Nc2cccc3ccccc23)cc1F	-	-11	-	-	-	-	91	-
Cc1ccc(C2(c3noc(CN(C)Cc4ccccn4)n3)CCCC2)cc1	-	-	-	-	-	-	.	.
CCN(CC)S(=O)(=O)c1cc(NC(=O)C(=O)c2c(-c3ccccc3)cc3ccccn23)ccc1C	-	-10.2	-	-	-	-	105.3	-
CC(Sc1nc2ccccc2c(=O)n1C)C(=O)NC1CCCCC1C (configuration not stated)	-	-	-	-	.	-	.	.
CCC(c1nnnn1Cc1cccs1)N1CCN(C2CCCC2)CC1 (configuration not stated)	-	-	-	-	-	-	.	.
COc1c(C(=O)Nc2ccc(Br)cn2)ccc2ccccc12	-	-11	-7.2	-	-	-	97	0.16
Cc1n[nH]c(=S)n1-c1ccc(Cl)cc1	-	-	-	-	-	-	.	.
O=C(Cc1c(Cl)cccc1Cl)OCC(=O)N1CCOCC1	.	-	.	.	.	.	.	.
Cc1ccccc1NC(=O)CSc1nc2ccccc2c(=O)n1CC1CCCO1 (configuration not stated)	-	-	-	-	-	-	.	.
CCCn1c2c(c(O)c(C(=O)NC)c1=O)CCCC2	-	-	-	-	-	-	.	.
c1csc(-c2noc(CN3CCN4CCCC4C3)n2)c1 (configuration not stated)	-	-	-	-	-	-	.	.
CCCC(=O)Nc1ccc(-c2csc(N/N=C\c3ccncc3)n2)cc1	-	-8.8	-	-	-	-	107	0.15
Cc1ccc(C)c(NC(=S)NNC(=O)c2sccc2C)c1	-	-	-	-	-	-	.	.
O=[N+]([O-])c1ccc2nc(C3CCCCC3)[nH]c2c1	-	-	-	-	-	-	.	.
CCOC(=O)c1c(CSC(=N)N)n(-c2ccccc2)c2cc(Br)c(OC(C)=O)cc12	-	-10	-	-	-	-	129	0.14
Cc1ccc(N2CC(C(=O)Nc3nnc(C)s3)CC2=O)cc1 (configuration not stated)	-	-	-	-	-	-	.	.
O=C(Nc1ccc(Br)cc1F)c1ccc2c(c1)N(Cc1ccccc1)C(=O)CS2=O (configuration not stated)	-	-13	-	-	-	-	100	-
Clc1ccccc1C(c1ccccc1)(c1ccccc1)n1ccnc1	-	-11	-18	-	-	-	129	0.13
CC/C(=C\c1oc2cc3ccccc3cc2[n+]1CC)Nc1ccccc1	-	-10	-	9	-	-	127	0.14
CCN(CC)S(=O)(=O)c1cccc(NC(=O)C(=O)c2c(-c3ccccc3)cc3ccccn23)c1	-	-	-	-	-	-	.	.
C=CCOC(=O)C1=C(C)NC(=O)NC1c1cn(-c2ccccc2)nc1-c1cccs1 (configuration not stated)	-	-9.2	-	-	-	-	120	0.15
O=C(/C=C/c1ccccc1Cl)c1cccnc1	-	-9.7	-	-	-	-	86	-
O=C(Nc1cccnc1)c1c(F)c(F)c(F)c(F)c1F	-	-	-	-	-	-	.	.
Cc1cccc(C(CC(=O)NCc2ccco2)c2ccccc2)c1O (configuration not stated)	-	-9	-	-	-	-	110	-

Bioassay records: PubChem, several laboratories
